According to ChEMBL document CHEMBL1124818, “Synthesis and cardiac electrophysiological activity of aryl-substituted derivatives of the class III antiarrhythmic agent sematilide. Potential class I/III agents” (J Med Chem, 1990):
Where “and” joins values, the source holds several entries; their conditions need not be identical. Equal values may be shown once.

Legend:
Canis familiaris [1] = species on record: Canis familiaris; assay: Duration of action potential was determined in vitro in Canine Purkinje fibers at 100 uM concentration.; assay type: functional, Canis lupus familiaris, Purkinje fiber
In short: (§1)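 Microelectrode recording in Purkinje fibers; action potential duration at 95% repolarization measured at each test concentration and expressed as percent change from control, mean ± SEM over the stated number of experiments.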

Canis familiaris [2] = species on record: Canis familiaris; assay: Duration of action potential was determined in vitro in Canine Purkinje fibers at 10 uM concentration.; assay type: functional, Canis lupus familiaris, Purkinje fiber; in short: as §1
[3] = Percent change from control value for Vmax at 30 uM of the compound.
In short: (§2)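 Microelectrode recording in Purkinje fibers; maximal depolarization rate (Vmax) measured at each test concentration, given as percent change from control, mean ± SEM; n per concentration may differ from APD experiments.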

Canis familiaris [4] = species on record: Canis familiaris; assay: Duration of action potential was determined in vitro in Canine Purkinje fibers at 0.1 uM concentration.; assay type: functional, Canis lupus familiaris, Purkinje fiber; in short: as §1
Cavia porcellus [5] = assay: Percent change in the mean time to first Ouabain-induced arrhythmia was determined in Guinea pig at a dose of 10 mg/kg; assay type: functional
In short: (§3)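 Anesthetized guinea pigs, tracheal cannulation with room-air respiration, right jugular cannulated; 5 min equilibration, test agent intravenous, then 10 min later ouabain 40 μg/kg iv bolus plus 10 μg/kg/min infusion until arrhythmia. Percent change in mean time to first arrhythmia (n = 4-6) versus vehicle control (n = 3-4).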

[6] = Percent change from control value for Vmax at 10 uM of the compound.; in short: as §2
Canis familiaris [7] = species on record: Canis familiaris; assay: Duration of action potential was determined in vitro in Canine Purkinje fibers at 1 uM concentration.; assay type: functional, Canis lupus familiaris, Purkinje fiber; in short: as §1
Canis familiaris [8] = species on record: Canis familiaris; assay: Duration of action potential was determined in vitro in Canine Purkinje fibers at 30 uM concentration.; assay type: functional, Canis lupus familiaris, Purkinje fiber; in short: as §1
[9] = Percent change from control value for Vmax at 0.1 uM of the compound.; in short: as §2
[10] = Percent change from control value for Vmax at 1 uM of the compound.; in short: as §2
[11] = Percent change from control value for Vmax at 100 uM of the compound.; in short: as §2
Canis familiaris [12] = species on record: Canis familiaris; assay: Duration of action potential in vitro against Canine Purkinje fibers; at 100 uM concentration.; assay type: functional, Canis lupus familiaris, Purkinje fiber; in short: as §1
Canis familiaris [13] = species on record: Canis familiaris; assay: Duration of action potential in vitro against Canine Purkinje fibers; at 1 uM concentration; assay type: functional, Canis lupus familiaris, Purkinje fiber; in short: as §1
Canis familiaris [14] = species on record: Canis familiaris; assay: Duration of action potential in vitro against Canine Purkinje fibers; at 30 uM concentration.; assay type: functional, Canis lupus familiaris, Purkinje fiber; in short: as §1
Canis familiaris [15] = species on record: Canis familiaris; assay: Duration of action potential in vitro against Canine Purkinje fibers; at 10 uM concentration.; assay type: functional, Canis lupus familiaris, Purkinje fiber; in short: as §1
Cavia porcellus [16] = assay: Percent change in the mean time to first Ouabain-induced arrhythmia was determined in Guinea pig at a dose of 3 mg/kg; assay type: functional; in short: as §3
Canis familiaris [17] = assay: Antiarrhythmic efficacy in vivo against Harris model; assay type: functional; conditions: Canis lupus familiaris, Heart
In short: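 Conscious dogs studied 24 h after two-stage coronary occlusion infarction (Harris method), when ectopy exceeds 75%; test agent given intravenously. Efficacy counted as >30% decrease in ectopy; per-dog effective dose recorded, non-responders given cumulative 10 mg/kg unless otherwise noted.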

Canis familiaris [18] = assay: Antiarrhythmic efficacy in vivo against PES model; assay type: functional; conditions: Canis lupus familiaris, Heart
In short: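 Conscious dogs 3-8 days after occlusion/reperfusion infarction (Karagueuzian method); programmed electrical stimulation induced two control arrhythmias before dosing, VF ended by DC countershock and sustained VT by burst pacing. After intravenous drug, reinduction attempted; efficacy counted when SVT/VF not inducible; per-dog effective dose recorded, non-responders to cumulative 10 mg/kg unless noted.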

Canis familiaris [19] = species on record: Canis familiaris; assay: Duration of action potential was determined in vitro in Canine Purkinje fibers at 1 uM concentration; assay type: functional, Canis lupus familiaris, Purkinje fiber; in short: as §1
[20] = Percent change from control value for Vmax at 10 uM of the compound; in short: as §2
Canis familiaris [21] = species on record: Canis familiaris; assay: Duration of action potential was determined in vitro in Canine Purkinje fibers at 0.1 uM concentration; assay type: functional, Canis lupus familiaris, Purkinje fiber; in short: as §1
[22] = Percent change from control value for Vmax at 1 uM of the compound; in short: as §2
Canis familiaris [23] = species on record: Canis familiaris; assay: Duration of action potential was determined in vitro in Canine Purkinje fibers at 30 uM concentration; assay type: functional, Canis lupus familiaris, Purkinje fiber; in short: as §1
[24] = Percent change from control value for Vmax at 0.1 uM of the compound; in short: as §2
[25] = Percent change from control value for Vmax at 30 uM of the compound; in short: as §2
Canis familiaris [26] = species on record: Canis familiaris; assay: Duration of action potential was determined in vitro in Canine Purkinje fibers at 10 uM concentration; assay type: functional, Canis lupus familiaris, Purkinje fiber; in short: as §1
Canis familiaris [27] = species on record: Canis familiaris; assay: Duration of action potential in vitro against Canine Purkinje fibers, at 10 uM concentration.; assay type: functional, Canis lupus familiaris, Purkinje fiber; in short: as §1
Canis familiaris [28] = species on record: Canis familiaris; assay: Duration of action potential in vitro against Canine Purkinje fibers, at 30 uM concentration.; assay type: functional, Canis lupus familiaris, Purkinje fiber; in short: as §1
[29] = Percent change from control value for Vmax at 3 uM of the compound.; in short: as §2
Canis familiaris [30] = species on record: Canis familiaris; assay: Duration of action potential in vitro against Canine Purkinje fibers; at 3 uM concentration; assay type: functional, Canis lupus familiaris, Purkinje fiber; in short: as §1
Cavia porcellus [31] = assay: Percent change in the mean time to first Ouabain-induced arrhythmia was determined in Guinea pig at 10 mg/kg dose; assay type: functional; in short: as §3
Canis familiaris [32] = species on record: Canis familiaris; assay: Duration of action potential in vitro against Canine Purkinje fibers, at 100 uM concentration.; assay type: functional, Canis lupus familiaris, Purkinje fiber; in short: as §1
Canis familiaris [33] = species on record: Canis familiaris; assay: Duration of action potential in vitro against Canine Purkinje fibers, at 3 uM concentration.; assay type: functional, Canis lupus familiaris, Purkinje fiber; in short: as §1

SMILES | Delta APD95 (Canis familiaris [2]) [%] | Delta Vmax [3] [%] | Delta APD95 (Canis familiaris [4]) [%] | Change (Cavia porcellus [5]; dose 10 mg/kg) [%] | Delta Vmax [6] [%] | Delta APD95 (Canis familiaris [7]) [%] | Delta APD95 (Canis familiaris [8]) [%] | Delta Vmax [9] [%] | Delta Vmax [10] [%] | Delta APD95 (Canis familiaris [13]) [%] | ED50 (Canis familiaris [18]) [mg/kg] | also measured
CCN(CC)CCN(C(=O)c1ccc(NS(C)(=O)=O)cc1)c1ccccc1.Cl | 52 | -20 | 4 | -9 | -12 | 18 | 38 | -4 | -3 | – | – | Delta APD95 (Canis familiaris [1]): 45%; Delta Vmax [11]: -39%
CCN(CC)CC(NC(=O)c1ccc(NS(C)(=O)=O)cc1)c1ccccc1.Cl (stereo not given) | – | -34 | 4 | 61 | -13 | – | – | 6 | -2 | 21 | – | Delta APD95 (Canis familiaris [12]): -20%; Delta APD95 (Canis familiaris [14]): -12%; Delta Vmax [11]: -76%; Delta APD95 (Canis familiaris [15]): -2%
CCN(CC)CCN(C(=O)c1ccc(NS(C)(=O)=O)cc1)c1c(C(C)C)cccc1C(C)C.Cl | 22 | – | – | – | -11 | 21 | – | – | 1 | – | 1 | Change (Cavia porcellus [16]): 22%; ED50 (Canis familiaris [17]): 10 mg/kg
CCN(CC)CCN(C(=O)c1ccc(NS(C)(=O)=O)cc1)c1c(C)cccc1C.Cl | 30 | -6 | 7 | -8 | -3 | 10 | 40 | -4 | -2 | – | – | –
CCN(CC)CCN(C(=O)c1ccc(NS(C)(=O)=O)cc1)c1cccc2ccccc12.Cl | – | -16 | 10 | -25 | -13 | – | – | 2 | -5 | 51 | 1 | Change (Cavia porcellus [16]): 8%; Delta APD95 (Canis familiaris [12]): 26%; Delta Vmax [11]: -42%; Delta APD95 (Canis familiaris [15]): 64% and 37%
CCc1ccc(N(CCN(CC)CC)C(=O)c2ccc(NS(C)(=O)=O)cc2)cc1.Cl | 70 | -6 | 12 | 20 | 4 | 51 | 62 | 5 | 8 | – | – | –
CCN(CC)CCN(C(=O)c1ccc(NS(C)(=O)=O)cc1)c1ccc(NS(C)(=O)=O)cc1 | – | – | – | 22 | – | – | – | – | – | – | – | Delta APD95 (Canis familiaris [19]): 10%; Delta Vmax [20]: -3%; Delta APD95 (Canis familiaris [21]): 7%; Delta Vmax [22]: -2%; Delta APD95 (Canis familiaris [23]): 40%; Delta Vmax [24]: -4%; Delta Vmax [25]: -6%; Delta APD95 (Canis familiaris [26]): 30%
CCN(CC)C(CNC(=O)c1ccc(NS(C)(=O)=O)cc1)c1ccccc1 (stereo not given) | – | -15 | 11 | -13 | -12 | – | – | -4 | -4 | 40 | – | Delta APD95 (Canis familiaris [27]): 46%; Delta APD95 (Canis familiaris [28]): 52%
CCN(CC)CCN(C(=O)c1ccc(NS(C)(=O)=O)cc1)c1ccc(Cl)cc1 | 64 | -20 | 9 | 18 | -8 | 34 | 60 | 3 | 2 | – | – | –
CCN(CC)CCN(C(=O)c1ccc(NS(C)(=O)=O)cc1)c1ccc(OC)cc1.O=C(O)/C=C/C(=O)O | 82 | -8 | 8 | 15 | -3 | 35 | 66 | 0 | -3 | – | – | –
CCN(CC)C(CNC(=O)c1ccc(NS(C)(=O)=O)cc1)c1cccc2ccccc12 (stereo not given) | – | -7 | 4 | 0 | -4 | – | – | 1 | -2 | 29 | – | Delta APD95 (Canis familiaris [27]): 34%; Delta APD95 (Canis familiaris [28]): 29%
CCN(CC)CC(NC(=O)c1ccc(NS(C)(=O)=O)cc1)c1cccc2ccccc12 (stereo not given) | – | – | 14 | – | – | – | – | -3 | -20 | 10 | 1 | Delta APD95 (Canis familiaris [27]): -14%; Change (Cavia porcellus [5]; dose 3 mg/kg, in the assay text read “3 mg/kg” for “10 mg/kg”): 70%; ED50 (Canis familiaris [17]): 2 mg/kg
O=C(NCC1CCCCN1)c1cc(OCC(F)(F)F)ccc1OCC(F)(F)F (stereo not given) [FLECAINIDE] | – | – | -3 | – | -30 | – | – | 2 | -6 | -15 | 1 | Change (Cavia porcellus [16]): 51%; ED50 (Canis familiaris [17]): 1 mg/kg; Delta Vmax [29]: -11%; Delta APD95 (Canis familiaris [30]): -35%; Delta APD95 (Canis familiaris [15]): -47%
CCN(CC)CC(=O)Nc1c(C)cccc1C [LIDOCAINE] | -25 | – | – | 30 | 1 | -7 | – | – | 2 | – | – | –
C=C[C@H]1CN2CC[C@H]1C[C@@H]2[C@@H](O)c1ccnc2ccc(OC)cc12 [QUINIDINE] | -4 | -23 | 2 | – | – | 4 | -17 | 0 | -1 | – | 1 | Delta APD95 (Canis familiaris [1]): -14%; Change (Cavia porcellus [31]): 28%; ED50 (Canis familiaris [17]): 10 mg/kg
CCN(CC)CCNC(=O)c1ccc(NS(C)(=O)=O)cc1 [SEMATILIDE] | – | – | 0 | – | 0 | – | – | 2 | 0 | 6 | 1 | Delta APD95 (Canis familiaris [32]): 66%; Delta APD95 (Canis familiaris [27]): 33%; Delta APD95 (Canis familiaris [33]): 14%; Delta APD95 (Canis familiaris [28]): 51%; Delta Vmax [11]: 0%
